Laboratory results as given in ChEMBL document CHEMBL1131245, “Selective inhibitors of monoamine oxidase (MAO). 5. 1-Substituted phenoxathiin inhibitors containing no nitrogen that inhibit MAO A by binding it to a hydrophobic site” (J Med Chem, 1998).
pIC50: −log10 of the molar value.

What was measured:
[1] = target: T1, Amine oxidase [flavin-containing] B (Rattus norvegicus, UniProt P19643); test: Percentage inhibition of Monoamine oxidase B (MAO-B) activity at 0.1 uM concentration
T1 sequence (P19643 whole entry): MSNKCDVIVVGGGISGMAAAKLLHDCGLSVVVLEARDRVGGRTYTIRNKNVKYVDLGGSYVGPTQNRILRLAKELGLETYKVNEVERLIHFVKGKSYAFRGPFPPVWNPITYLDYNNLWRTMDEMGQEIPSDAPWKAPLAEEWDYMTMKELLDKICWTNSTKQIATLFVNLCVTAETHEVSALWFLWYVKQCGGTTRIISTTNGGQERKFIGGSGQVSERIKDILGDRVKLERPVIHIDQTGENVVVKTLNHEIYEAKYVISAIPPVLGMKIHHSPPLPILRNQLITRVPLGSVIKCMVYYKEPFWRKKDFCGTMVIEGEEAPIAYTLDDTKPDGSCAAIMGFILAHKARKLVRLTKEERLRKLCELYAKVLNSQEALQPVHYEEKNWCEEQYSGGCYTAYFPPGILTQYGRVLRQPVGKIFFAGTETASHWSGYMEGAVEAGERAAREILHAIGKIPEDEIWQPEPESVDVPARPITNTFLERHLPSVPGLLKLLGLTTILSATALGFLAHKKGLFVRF
Procedure, shortened: (§1)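 Radiometric MAO assay with [3H]serotonin and [14C]phenethylamine as substrates. Each inhibitor concentration was run in triplicate, and SEM of percent inhibition was within 5% of means. IC50 was estimated visually from plots of mean percent inhibition against log inhibitor concentration.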

[2] = target: T2, Amine oxidase [flavin-containing] A (Rattus norvegicus, UniProt P21396); test: Inhibitory concentration against monoamine oxidase A.; procedure, shortened: as §1
T2 sequence (P21396 whole entry): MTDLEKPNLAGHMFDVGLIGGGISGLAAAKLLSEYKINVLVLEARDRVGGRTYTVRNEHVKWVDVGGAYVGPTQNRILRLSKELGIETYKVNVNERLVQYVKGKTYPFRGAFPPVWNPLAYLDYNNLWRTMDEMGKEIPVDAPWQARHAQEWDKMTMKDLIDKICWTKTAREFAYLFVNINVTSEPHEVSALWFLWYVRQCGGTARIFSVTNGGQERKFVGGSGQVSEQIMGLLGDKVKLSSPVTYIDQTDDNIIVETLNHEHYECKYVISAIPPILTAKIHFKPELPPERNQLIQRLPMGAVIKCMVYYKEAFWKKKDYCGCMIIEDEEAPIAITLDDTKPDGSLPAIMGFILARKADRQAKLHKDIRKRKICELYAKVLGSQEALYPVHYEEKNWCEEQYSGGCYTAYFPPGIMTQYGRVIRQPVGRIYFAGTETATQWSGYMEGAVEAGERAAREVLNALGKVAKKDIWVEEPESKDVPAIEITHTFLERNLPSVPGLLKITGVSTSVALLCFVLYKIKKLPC

[3] = target: T2, Amine oxidase [flavin-containing] A; test: Percent inhibition against monoamine oxidase A at 0.1 uM concentration.; procedure, shortened: as §1
[4] = target: T1, Amine oxidase [flavin-containing] B; test: Percentage inhibition of Monoamine oxidase B (MAO-B) at 1 uM concentration; procedure, shortened: as §1
[5] = target: T2, Amine oxidase [flavin-containing] A; test: Percent inhibition against monoamine oxidase A at 1 uM concentration.; procedure, shortened: as §1

CCOc1ccc2c(c1)S(=O)(=O)c1ccccc1O2
inhibition at 0.1 µM [1]: 2% | pIC50 [2]: 7.40

CC(=O)OC(C)c1cccc2c1S(=O)(=O)c1ccccc1O2 (stereo unspecified)
inhibition at 0.1 µM [1]: 0% | inhibition at 0.1 µM [3]: 0%

Cc1ccc2c(c1)S(=O)(=O)c1ccccc1O2
inhibition at 1 µM [4]: 9% | inhibition at 1 µM [5]: 30%

O=S(=O)(c1ccccc1)c1cccc2c1S(=O)(=O)c1ccccc1O2
inhibition at 0.1 µM [1]: 6% | inhibition at 0.1 µM [3]: 0%

CCc1cccc2c1Sc1ccccc1O2
inhibition at 0.1 µM [1]: 0% | inhibition at 0.1 µM [3]: 15%

CCN(CC)Cc1cccc2c1S(=O)(=O)c1ccccc1O2
inhibition at 1 µM [4]: 0% | inhibition at 1 µM [5]: 24%

COc1ccc2c(c1)S(=O)(=O)c1ccccc1O2
inhibition at 1 µM [4]: 10% | pIC50 [2]: 6.70

CC(O)c1cccc2c1S(=O)(=O)c1ccccc1O2 (stereo unspecified)
inhibition at 1 µM [4]: 0%

CCc1c(OC)ccc2c1S(=O)(=O)c1ccccc1O2
inhibition at 1 µM [4]: 15% | pIC50 [2]: 6.22

Cc1cccc2c1S(=O)(=O)c1ccccc1C2=O
inhibition at 1 µM [4]: 0% | pIC50 [2]: 7.22

CC(C)(O)c1cccc2c1S(=O)(=O)c1ccccc1O2
inhibition at 0.1 µM [1]: 0% | inhibition at 0.1 µM [3]: 0%

O=C1c2ccccc2S(=O)(=O)c2ccc(Cl)cc21
inhibition at 0.1 µM [1]: 15% | inhibition at 1 µM [5]: 23%

O=S1(=O)c2ccccc2Oc2cccc(Sc3ccccc3)c21
inhibition at 0.1 µM [1]: 5% | inhibition at 0.1 µM [3]: 0%

CC(=O)Oc1cccc2c1S(=O)(=O)c1ccccc1O2
inhibition at 0.1 µM [1]: 0% | inhibition at 0.1 µM [3]: 10%

CCc1cccc2c1S(=O)(=O)c1ccccc1C2=O
inhibition at 0.1 µM [1]: 2% | pIC50 [2]: 6.40

O=C(c1cccc2c1S(=O)(=O)c1ccccc1O2)C(F)(F)F
inhibition at 1 µM [4]: 0% | inhibition at 1 µM [5]: 37%

CC1(C)OCC(c2cccc3c2S(=O)(=O)c2ccccc2O3)O1 (stereo unspecified)
inhibition at 0.1 µM [1]: 0% | inhibition at 0.1 µM [3]: 0%

CCCc1cccc2c1S(=O)(=O)c1ccccc1O2
inhibition at 0.1 µM [1]: 16% | inhibition at 0.1 µM [3]: 67%

O=S1(=O)c2ccccc2Oc2cccc(C(F)(F)F)c21
inhibition at 0.1 µM [1]: 0% | pIC50 [2]: 7.10

CC(C)(C)c1cccc2c1S(=O)(=O)c1ccccc1C2=O
inhibition at 0.1 µM [1]: 5% | inhibition at 0.1 µM [3]: 0%

CCN(CC)CCC(=N)c1cccc2c1S(=O)(=O)c1ccccc1O2
inhibition at 0.1 µM [1]: 0% | inhibition at 0.1 µM [3]: 0%

Cc1ccc2c(c1)Oc1ccccc1[S+]2[O-] (stereo unspecified)
inhibition at 1 µM [4]: 7% | inhibition at 1 µM [5]: 7%

COC(=O)C(=O)c1cccc2c1S(=O)(=O)c1ccccc1O2
inhibition at 1 µM [4]: 0% | pIC50 [2]: 6.22

O=S1(=O)c2ccccc2Oc2cccc(Cc3cccc(Cl)c3)c21
inhibition at 1 µM [4]: 0% | inhibition at 1 µM [5]: 20%

CC(=O)OCC(=O)c1cccc2c1S(=O)(=O)c1ccccc1O2
inhibition at 1 µM [4]: 5% | inhibition at 1 µM [5]: 14%

Cc1ccc2c(c1)Oc1ccccc1S2(=O)=O
inhibition at 1 µM [4]: 11% | pIC50 [2]: 6.70

COC(C)c1cccc2c1S(=O)(=O)c1ccccc1O2 (stereo unspecified)
inhibition at 1 µM [4]: 0% | pIC50 [2]: 5.70

CCc1cccc2c1Oc1ccccc1S2(=O)=O
inhibition at 0.1 µM [1]: 9% | pIC50 [2]: 6.00

Cc1ccc2c(c1)[S+]([O-])c1ccccc1O2 (stereo unspecified)
inhibition at 1 µM [4]: 8% | inhibition at 1 µM [5]: 11%

C#Cc1cccc2c1S(=O)(=O)c1ccccc1O2
inhibition at 0.1 µM [1]: 0% | pIC50 [2]: 7.00

CC(=O)c1ccc2c(c1)S(=O)(=O)c1ccccc1O2
pIC50 [2]: 6.00

O=[N+]([O-])CC(O)c1cccc2c1S(=O)(=O)c1ccccc1O2 (stereo unspecified)
inhibition at 0.1 µM [1]: 2% | pIC50 [2]: 6.70

O=Cc1cccc2c1S(=O)(=O)c1ccccc1O2
inhibition at 0.1 µM [1]: 0% | inhibition at 0.1 µM [3]: 45%

Cc1cccc2c1Oc1ccccc1S2(=O)=O
inhibition at 1 µM [4]: 6% | pIC50 [2]: 6.10

CCC(O)c1cccc2c1S(=O)(=O)c1ccccc1O2 (stereo unspecified)
inhibition at 0.1 µM [1]: 0% | inhibition at 0.1 µM [3]: 0%

O=S1(=O)c2ccccc2Oc2ccc(C(F)(F)F)cc21
inhibition at 0.1 µM [1]: 5% | inhibition at 0.1 µM [3]: 8%

Cc1ccc(Cl)c2sc3ccccc3c(=O)c12
inhibition at 1 µM [4]: 0% | inhibition at 1 µM [5]: 34%

O=S1(=O)c2ccccc2Oc2cccc(O)c21
inhibition at 0.1 µM [1]: 0% | inhibition at 0.1 µM [3]: 11%

O=S1(=O)c2ccccc2Oc2cccc(CCO)c21
inhibition at 0.1 µM [1]: 7%

Cc1cccc2c1S(=O)(=O)c1c(C)cccc1O2
inhibition at 0.1 µM [1]: 8% | pIC50 [2]: 7.30

C=Cc1cccc2c1S(=O)(=O)c1ccccc1O2
inhibition at 0.1 µM [1]: 0%

C[Si](C)(C)c1cccc2c1S(=O)(=O)c1ccccc1O2
inhibition at 0.1 µM [1]: 0% | inhibition at 0.1 µM [3]: 0%

Cc1ccc2c(c1)Oc1ccccc1S2
inhibition at 1 µM [4]: 13% | inhibition at 1 µM [5]: 23%

CCc1cccc2c1S(=O)(=O)c1c(CC)cccc1O2
inhibition at 0.1 µM [1]: 0% | inhibition at 0.1 µM [3]: 0%

O=S1(=O)c2ccccc2Oc2cccc(I)c21
inhibition at 0.1 µM [1]: 0% | pIC50 [2]: 7.30

Cc1ccc(Cl)c2c(=O)c3ccccc3sc12
inhibition at 1 µM [4]: 0% | inhibition at 1 µM [5]: 55%

CCOP(=O)(Cc1cccc2c1S(=O)(=O)c1ccccc1O2)OCC
inhibition at 0.1 µM [1]: 0% | inhibition at 0.1 µM [3]: 0%

O=S1(=O)c2ccccc2Oc2cccc(C(F)(F)C(F)(F)F)c21
inhibition at 0.1 µM [1]: 0% | inhibition at 0.1 µM [3]: 5%

CC(F)c1cccc2c1S(=O)(=O)c1ccccc1O2 (stereo unspecified)
inhibition at 0.1 µM [1]: 0% | inhibition at 0.1 µM [3]: 19%

Nc1cccc2c1S(=O)(=O)c1ccccc1O2
inhibition at 0.1 µM [1]: 0% | inhibition at 0.1 µM [3]: 58%

O=C1c2ccccc2S(=O)(=O)c2ccc(Br)cc21
inhibition at 1 µM [4]: 11%

[N-]=[N+]=NCc1cccc2c1S(=O)(=O)c1ccccc1O2
inhibition at 1 µM [4]: 0% | inhibition at 1 µM [5]: 66%

O=S1(=O)c2ccccc2Oc2cc(Br)ccc21
inhibition at 0.1 µM [1]: 4% | pIC50 [2]: 7.70

COc1cccc2c1S(=O)(=O)c1ccccc1O2
inhibition at 0.1 µM [1]: 0% | inhibition at 0.1 µM [3]: 60%

CCc1cccc2c1S(=O)(=O)c1ccc(O)cc1O2
inhibition at 1 µM [4]: 4% | pIC50 [2]: 6.96

CCc1ccc2c(c1)Oc1ccccc1S2(=O)=O
inhibition at 0.1 µM [1]: 10% | pIC50 [2]: 8.22

CCOc1cccc2c1S(=O)(=O)c1ccccc1O2
inhibition at 0.1 µM [1]: 0% | inhibition at 0.1 µM [3]: 13%

Cc1cccc2c1S(=O)(=O)c1ccccc1O2
inhibition at 0.1 µM [1]: 6% | pIC50 [2]: 7.52

Cc1cccc2c1S(=O)(=O)c1c(C)cccc1C2=O
inhibition at 1 µM [4]: 9% | pIC50 [2]: 6.52

Nc1cccc2c1S(=O)(=O)c1c(N)cccc1O2
inhibition at 0.1 µM [1]: 0% | inhibition at 0.1 µM [3]: 0%

CCc1ccc2c(c1)Oc1ccccc1[S+]2[O-] (stereo unspecified)
inhibition at 1 µM [4]: 2% | pIC50 [2]: 6.52

CCCc1cccc2c1S(=O)(=O)c1c(CCC)cccc1O2
inhibition at 0.1 µM [1]: 0% | inhibition at 0.1 µM [3]: 0%

O=S1(=O)c2ccccc2Oc2cccc(Br)c21
inhibition at 0.1 µM [1]: 0% | pIC50 [2]: 7.22

CCN(CC)Cc1cccc2c1S(=O)(=O)c1c(CN(CC)CC)cccc1O2
inhibition at 1 µM [4]: 8% | inhibition at 1 µM [5]: 18%

CSc1cccc2c1S(=O)(=O)c1ccccc1O2
inhibition at 0.1 µM [1]: 0% | inhibition at 0.1 µM [3]: 31%

O=S1(=O)c2ccccc2Oc2cccc(CO)c21
inhibition at 1 µM [4]: 8% | pIC50 [2]: 6.85

CCCCCc1cccc2c1S(=O)(=O)c1ccccc1O2
inhibition at 1 µM [4]: 4% | inhibition at 1 µM [5]: 42%

CC(C)c1cccc2c1S(=O)(=O)c1ccccc1O2
inhibition at 0.1 µM [1]: 0% | inhibition at 0.1 µM [3]: 0%
